According to ChEMBL document CHEMBL1158823, “Extraction, hemisynthesis, and synthesis of canthin-6-one analogues. Evaluation of their antifungal activities” (2005):
≈ marks a conversion by molar mass, not a printed value.

What was measured:
Format in all cases: functional
Saccharomyces cerevisiae = assay: Antifungal activity against Saccharomyces cerevisiae ATCC 26.01
In short: (§1)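 Bioautographic assay, with the minimal inhibitory concentration (MIC) estimated from it.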

Candida albicans = assay: Antifungal activity against Candida albicans ATCC 10231
In short: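 Bioautographic assay against Candida albicans CIP 4872 (also listed as ATCC 10231 and NIH 3147), with the minimal inhibitory concentration (MIC) estimated.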

Cryptococcus neoformans = assay: Antifungal activity against Cryptococcus neoformans H99; in short: as §1
Aspergillus fumigatus = assay: Antifungal activity against Aspergillus fumigatus 04-486; in short: as §1
[1] = test system: Trichophyton mentagrophytes; assay: Antifungal activity against Trichophyton mentagrophytes var. interdigitale CPCM 06.99; in short: as §1

MIC (Saccharomyces cerevisiae; read-out: MIC) | MIC (Candida albicans; read-out: MIC) | MIC (Cryptococcus neoformans; var grubii H99, read-out: MIC) | MIC (Aspergillus fumigatus) | MIC [1] | MIC (Saccharomyces cerevisiae) | MIC (Candida albicans) | MIC (Cryptococcus neoformans; var grubii H99) | SMILES
53 µM (≈ 12.5 µg/mL) | > 200 µM | > 200 µM | > 200 µM | > 200 µM | – | – | – | O=c1ccc2c3c(cc[n+]2[O-])c2ccccc2n13
50 µM (≈ 12.5 µg/mL) | 100 µM (≈ 25 µg/mL) | 200 µM (≈ 50.1 µg/mL) | > 200 µM | > 200 µM | – | – | – | COc1ccc2c(c1)c1ccnc3ccc(=O)n2c31
7.7 µM | > 200 µM | > 200 µM | > 200 µM | > 200 µM | – | – | – | O=c1ccc2c3c(cc[n+]2CCBr)c2ccccc2n13
> 200 µM | 146 µM (≈ 50 µg/mL) | > 200 µM | > 200 µM | – | – | – | – | COc1c2c(c3ccc(=O)oc3c1/C=C\C(C)(C)O)OC(C)(C)C=C2
– | – | – | – | – | 13.1 µM (≈ 3.12 µg/mL) | 13.1 µM (≈ 3.12 µg/mL) | 13.1 µM (≈ 3.12 µg/mL) | O=c1ccc2nccc3c4ccc(F)cc4n1c23
– | – | – | – | – | > 200 µM | > 200 µM | > 200 µM | Cc1cc2c3ccccc3n3c(=O)ccc(n1)c23
124 µM | 124 µM | > 200 µM | > 200 µM | > 200 µM | – | – | – | CCCC[n+]1ccc2c3ccccc3n3c(=O)ccc1c23
53.2 µM (≈ 12.5 µg/mL) | 53.2 µM (≈ 12.5 µg/mL) | 106 µM (≈ 24.9 µg/mL) | > 200 µM | 106 µM (≈ 24.9 µg/mL) | – | – | – | Nc1cc(=O)n2c3ccccc3c3ccnc1c32
50 µM (≈ 12.5 µg/mL) | > 200 µM | 50 µM (≈ 12.5 µg/mL) | 50 µM (≈ 12.5 µg/mL) | 6.3 µM (≈ 1.58 µg/mL) | – | – | – | COc1cc2nccc3c4ccccc4n(c1=O)c23 [5-METHOXYCANTHINONE]
> 200 µM | 146 µM (≈ 50 µg/mL) | > 200 µM | > 200 µM | – | – | – | – | COc1c2c(c3ccc(=O)oc3c1/C=C/C(C)(C)O)OC(C)(C)C=C2 [AVICENNOL]
14.2 µM (≈ 3.13 µg/mL) | 56.8 µM (≈ 12.5 µg/mL) | 14.2 µM (≈ 3.13 µg/mL) | 14.2 µM (≈ 3.13 µg/mL) | 7.1 µM (≈ 1.56 µg/mL) | – | – | – | O=c1ccc2nccc3c4ccccc4n1c23 [CANTHIN-6-ONE]

SMILES | MIC (Saccharomyces cerevisiae; read-out: MIC) | MIC (Candida albicans; read-out: MIC) | MIC (Cryptococcus neoformans; var grubii H99, read-out: MIC) | MIC (Aspergillus fumigatus) | MIC [1] | MIC (Saccharomyces cerevisiae) | MIC (Candida albicans) | MIC (Cryptococcus neoformans; var grubii H99)
CC(=O)N1CCN(c2ccc(OCC3COC(Cn4ccnc4)(c4ccc(Cl)cc4Cl)O3)cc2)CC1 (centres undefined) [KETOCONAZOLE] | 5.9 µM (≈ 3.14 µg/mL) | 2.9 µM (≈ 1.54 µg/mL) | 5.9 µM (≈ 3.14 µg/mL) | 94.2 µM (≈ 50.1 µg/mL) | 23.5 µM (≈ 12.5 µg/mL) | – | – | –
